# Activity calls are given as the source filed them. The rule behind the calls is not given here.
# Experiments:
# SK-MEL-28 = assay: Cytotoxicity against human SK-MEL-28 cells expressing B-raf V600E mutant after 48 hrs by hexosaminidase assay; assay type: functional, cell-based
# In short: (§1)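 SK-MEL-28 or B16/F10 cells plated in 96-well plates, grown overnight, then treated with 0–50 µM compound for 48 h. Cells washed with PBS, given hexosaminidase substrate for 30 min at 37 °C, then developer. Absorbance read at 405 nm. Percent viability = treated/control absorbance × 100.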
# [1] = biological target: Histone deacetylase 1 (Homo sapiens) (UniProt Q13547); assay: Inhibition of HDAC1 (unknown origin) up to 100 uM
# [2] = biological target: Histone deacetylase 2 (Homo sapiens) (UniProt Q92769); assay: Inhibition of HDAC2 (unknown origin) up to 100 uM
# M14 [3] = assay: Cytotoxicity against human M14 cells assessed as cell viability at 100 uM after 24 hrs by CellTiter-Glo luminescence assay; assay type: functional, cell-based
# In short: (§2)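 M14 cells, 1250 per well, in serum-free DMEM. Compounds given in 10-point 1:3 dilution series starting at 100 µM; controls were gefitinib, doxorubicin and ionomycin. Incubated at 37 °C, 5% CO2. CellTiter-Glo luminescence read at 4, 24, 48 and 72 h. Viability normalized to media-only wells and 1% DMSO-treated wells.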
# M14 [4] = assay: Cytotoxicity against human M14 cells assessed as cell viability at 100 uM after 48 hrs by CellTiter-Glo luminescence assay; assay type: functional, cell-based; in short: as §2
# M14 [5] = assay: Cytotoxicity against human M14 cells after 72 hrs by CellTiter-Glo luminescence assay; assay type: functional, cell-based
# In short: (§3)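 1250 cells per well in serum-free medium (F12 for CHO-K1 and A549, DMEM for M14). Compounds given as 10-point 1:3 serial dilutions from a 300 µM stock, plus a gefitinib control. Incubated 72 h at 37 °C, 5% CO2. CellTiter-Glo added for 15 min at room temperature, then luminescence read. Viability normalized to media-only wells (0%) and 1% DMSO wells (100%). Run in triplicate.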
# B16-F10 = assay: (§4) Cytotoxicity against mouse B16F10 cells expressing p53 mutant after 48 hrs by hexosaminidase assay; assay type: functional, cell-based; in short: as §1
# [6] = as §4; assay type: functional, cell-based; settings: B16-F10, 48 h; in short: as §1
# [7] = biological target: T1, Protein deacetylase HDAC6 (Homo sapiens) (UniProt Q9UBN7); assay: Inhibition of HDAC6 (unknown origin) up to 100 uM
# T1 sequence (whole entry): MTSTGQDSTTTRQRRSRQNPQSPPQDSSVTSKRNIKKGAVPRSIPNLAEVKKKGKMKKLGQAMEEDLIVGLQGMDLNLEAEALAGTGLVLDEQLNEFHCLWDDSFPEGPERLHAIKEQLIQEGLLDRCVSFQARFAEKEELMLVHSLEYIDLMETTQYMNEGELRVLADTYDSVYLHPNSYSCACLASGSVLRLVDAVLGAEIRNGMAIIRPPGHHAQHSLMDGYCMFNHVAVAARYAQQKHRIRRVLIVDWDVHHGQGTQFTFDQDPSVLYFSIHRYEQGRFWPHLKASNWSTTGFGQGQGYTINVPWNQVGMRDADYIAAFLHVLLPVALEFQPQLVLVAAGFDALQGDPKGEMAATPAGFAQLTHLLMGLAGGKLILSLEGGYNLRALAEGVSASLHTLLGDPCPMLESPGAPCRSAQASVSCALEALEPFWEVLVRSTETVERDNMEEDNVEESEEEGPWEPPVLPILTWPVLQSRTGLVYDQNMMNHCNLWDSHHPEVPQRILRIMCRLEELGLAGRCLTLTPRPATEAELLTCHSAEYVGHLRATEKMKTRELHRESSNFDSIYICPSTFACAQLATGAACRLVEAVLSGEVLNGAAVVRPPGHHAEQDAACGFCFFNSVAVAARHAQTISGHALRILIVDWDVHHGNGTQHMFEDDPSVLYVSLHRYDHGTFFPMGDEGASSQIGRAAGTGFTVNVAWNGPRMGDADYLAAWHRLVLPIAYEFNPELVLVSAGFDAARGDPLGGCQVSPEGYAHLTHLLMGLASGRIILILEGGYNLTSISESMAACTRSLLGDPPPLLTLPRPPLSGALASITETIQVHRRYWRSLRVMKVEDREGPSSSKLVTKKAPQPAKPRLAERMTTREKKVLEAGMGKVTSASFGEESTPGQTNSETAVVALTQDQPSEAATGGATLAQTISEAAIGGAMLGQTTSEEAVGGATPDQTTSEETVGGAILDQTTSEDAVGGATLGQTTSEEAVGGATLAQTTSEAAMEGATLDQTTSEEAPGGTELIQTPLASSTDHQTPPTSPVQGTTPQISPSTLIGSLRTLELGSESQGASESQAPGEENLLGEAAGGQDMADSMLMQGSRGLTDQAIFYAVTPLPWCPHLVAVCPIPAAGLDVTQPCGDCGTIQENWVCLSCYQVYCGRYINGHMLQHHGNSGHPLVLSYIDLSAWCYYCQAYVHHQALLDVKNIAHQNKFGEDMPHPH
# M14 [8] = assay: Cytotoxicity against human M14 cells assessed as cell viability at 100 uM after 4 hrs by CellTiter-Glo luminescence assay; assay type: functional, cell-based; in short: as §2
# A549 = assay: Cytotoxicity against human A549 cells at 100 uM after 72 hrs by CellTiter-Glo luminescence assay; assay type: functional; settings: A549, 72 h; in short: as §3
# M14 [9] = assay: Cytotoxicity against human M14 cells at 100 uM after 72 hrs by CellTiter-Glo luminescence assay; assay type: functional; settings: M14, 72 h; in short: as §3
# [10] = Cytotoxicity against CHOK1 cells at 100 uM after 72 hrs by CellTiter-Glo luminescence assay; assay type: cell-based, Cricetulus griseus; settings: chinese hamster, CHO-K1 cells; read-out: INH; in short: as §3
# M14 [11] = assay: Cytotoxicity against human M14 cells assessed as cell viability after 4 hrs using GF-AFC as substrate by ApoTox-Glo triplex assay; assay type: functional, cell-based
# In short: (§5)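 M14 #5 cells, 1250 per well in serum-free DMEM, pre-incubated 4 h at 37 °C, 5% CO2. Compounds added as 1:3 serial dilutions; incubated 4, 24, 48 and 72 h. Per time point, a reagent containing 400 µM GF-AFC (live-cell protease) and 400 µM bis-AAF-R110 (dead-cell protease) was added for 30 min at 37 °C, then fluorescence was read. Caspase-Glo 3/7 was added next, 30 min at room temperature, then luminescence.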
# M14 [12] = assay: Induction of apoptosis human M14 cells assessed as caspase activity at 100 uM after 4 to 72 hrs using DEVD peptide as substrate by ApoTox-Glo triplex assay; assay type: functional, cell-based; in short: as §5
# M14 [13] = assay: Cytotoxicity against human M14 cells assessed as cell viability at 100 uM after 4 hrs using bis-AAF-R110 as substrate by ApoTox-Glo triplex assay; assay type: functional, cell-based
# In short: (§6)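 M14 cells, 1250 per well, in serum-free DMEM, settled 4 h, then given 1:3 serial dilutions. Ionomycin, terfenadine and panobinostat were the controls. Incubated 4, 24, 48 or 72 h at 37 °C. A reagent containing 400 µM GF-AFC (live-cell protease, ex 400/em 505 nm) and 400 µM bis-AAF-R110 (dead-cell protease, ex 485/em 520 nm) was applied for 30 min at 37 °C. Caspase-Glo 3/7 (DEVD) luminescence was then read after 30 min at room temperature.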
# M14 [14] = assay: Induction of apoptosis human M14 cells assessed as caspase activity at 100 uM after 4 hrs using DEVD peptide as substrate by ApoTox-Glo triplex assay; assay type: functional, cell-based; in short: as §6
# M14 [15] = assay: Induction of apoptosis human M14 cells assessed as caspase activity after 24 to 48 hrs using DEVD peptide as substrate by ApoTox-Glo triplex assay; assay type: functional, cell-based; in short: as §6
# M14 [16] = assay: Cytotoxicity against human M14 cells assessed as cell viability at 100 uM after 4 hrs using GF-AFC as substrate by ApoTox-Glo triplex assay; assay type: functional, cell-based; in short: as §6
# M14 [17] = assay: Cytotoxicity against human M14 cells assessed as cell viability after 24 hrs using GF-AFC as substrate by ApoTox-Glo triplex assay; assay type: functional, cell-based; in short: as §6
# Sequence of Histone deacetylase 2 (Homo sapiens) (Q92769 whole entry): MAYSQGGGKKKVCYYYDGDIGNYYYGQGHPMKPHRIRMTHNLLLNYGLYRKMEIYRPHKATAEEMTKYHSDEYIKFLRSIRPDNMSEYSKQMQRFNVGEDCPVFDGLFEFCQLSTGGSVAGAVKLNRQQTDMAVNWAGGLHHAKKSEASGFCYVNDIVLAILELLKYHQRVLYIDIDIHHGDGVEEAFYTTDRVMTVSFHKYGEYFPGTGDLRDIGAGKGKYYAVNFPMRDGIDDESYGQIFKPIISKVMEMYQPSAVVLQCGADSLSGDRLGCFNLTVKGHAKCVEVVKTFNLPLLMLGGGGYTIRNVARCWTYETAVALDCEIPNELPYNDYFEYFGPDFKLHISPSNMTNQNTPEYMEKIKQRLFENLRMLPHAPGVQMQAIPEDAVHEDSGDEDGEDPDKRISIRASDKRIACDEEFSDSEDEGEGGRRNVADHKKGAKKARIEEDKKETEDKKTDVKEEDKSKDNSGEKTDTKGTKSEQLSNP
# Sequence of Histone deacetylase 1 (Homo sapiens) (Q13547 whole entry): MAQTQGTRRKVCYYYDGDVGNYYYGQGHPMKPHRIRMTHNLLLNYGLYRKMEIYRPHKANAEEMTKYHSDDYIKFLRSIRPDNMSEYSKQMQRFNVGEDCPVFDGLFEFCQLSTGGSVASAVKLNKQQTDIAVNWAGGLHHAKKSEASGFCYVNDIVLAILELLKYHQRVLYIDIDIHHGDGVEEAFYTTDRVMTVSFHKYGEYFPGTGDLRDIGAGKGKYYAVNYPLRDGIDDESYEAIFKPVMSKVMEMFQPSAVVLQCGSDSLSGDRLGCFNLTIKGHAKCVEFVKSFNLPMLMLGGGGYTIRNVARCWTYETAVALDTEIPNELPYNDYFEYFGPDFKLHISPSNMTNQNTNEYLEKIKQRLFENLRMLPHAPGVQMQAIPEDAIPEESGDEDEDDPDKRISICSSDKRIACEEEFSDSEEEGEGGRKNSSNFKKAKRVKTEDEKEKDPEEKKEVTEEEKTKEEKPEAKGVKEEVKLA
structure (smiles),measurement,setting,value
O=C1NC[C@H](Cc2ccccc2)N(C[C@@H]2CCCN2C[C@H](Cc2ccccc2)N2C[C@H](Cc3ccc(O)cc3)N(CCC34CC5CC(CC(C5)C3)C4)C(=O)C2=O)C1=O,inhibition,SK-MEL-28,Dose-dependent effect
same,inhibition,[1],inactive
same,inhibition,[2],inactive
same,Activity,M14 [3],Active
same,Activity,M14 [4],Active
same,inhibition,M14 [5],Dose-dependent effect
same,IC50,"M14 [5]; M14, 72 h",750 nM
same,inhibition,B16-F10,Dose-dependent effect
same,IC50,[6],1150 nM
same,inhibition,[7],inactive
same,Activity,M14 [8],inactive
CCC[C@@H]1CNC(=O)C(=O)N1C[C@@H]1CCCN1C[C@@H](Cc1ccc(O)cc1)N1C[C@H](Cc2ccc(O)cc2)N(CC2CCCC2)C(=O)C1=O,inhibition at 100 µM,A549,16%
same,inhibition at 100 µM,M14 [9],23%
same,"cytotoxicity at 72 h, 100 µM",[10],19%
CCC[C@@H]1CNC(=O)C(=O)N1C[C@@H]1CCCN1C[C@H](Cc1ccc(O)cc1)N1C[C@H](Cc2ccc(O)cc2)N(CC(CC)c2ccccc2)C(=O)C1=O (stereo partly drawn),inhibition at 100 µM,A549,0%
same,inhibition at 100 µM,M14 [9],10%
same,"cytotoxicity at 72 h, 100 µM",[10],27%
C[C@H](CCC(=O)O)C[C@H](C)C[C@H](C)C(=O)/C=C(\O)[C@H](C)C[C@H](C)C/C=C/[C@@H](C)[C@@H](O)[C@@H](C)[C@@H](O)C[C@@H]1CC[C@@](C)([C@H]2CC[C@@](C)([C@@H](C)O)O2)O1,Activity,M14 [11],Dose-dependent effect
same,Activity,M14 [12],inactive
Cc1[nH]c2ccccc2c1CCNCc1ccc(/C=C/C(=O)NO)cc1,Activity,M14 [13],inactive
same,Activity,M14 [14],inactive
same,Activity,M14 [15],Active
same,Activity,M14 [16],inactive
same,Activity,M14 [17],Dose-dependent effect
CCC[C@@H]1CNC(=O)C(=O)N1C[C@@H]1CCCN1C[C@H](Cc1ccc(O)cc1)N1C[C@@H](Cc2ccc(O)cc2)N(CC2CCCC2)C(=O)C1=O,inhibition at 100 µM,A549,5%
same,inhibition at 100 µM,M14 [9],3%
same,"cytotoxicity at 72 h, 100 µM",[10],7%
CCC[C@@H]1CNC(=O)C(=O)N1C[C@@H]1CCCN1C[C@H](Cc1ccc(O)cc1)N1C[C@@H](Cc2ccc(O)cc2)N(CC(CC)c2ccccc2)C(=O)C1=O (stereo partly drawn),"cytotoxicity at 72 h, 100 µM",[10],0%
